Calls of active or inactive are those of the source. The calls are words filed in the database; no cut-off is given here.
Key:
[1] = Cytotoxicity against human HeLaS3 cells after 24 to 72 hrs by MTT assay; format: functional, cell-based; conditions: HeLa S3
How it was run: (§1)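 MTT assay. IC50 taken as the drug concentration giving 50% inhibition of cell growth. Values are mean ± S.D. of four independent experiments, each run in triplicate.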

[2] = Cytotoxicity against mouse Sarcoma 180 cells after 24 to 72 hrs by MTT assay; format: functional, cell-based; how it was run: as §1
HEK-293T = test: Cytotoxicity against human 293T cells after 24 to 72 hrs by MTT assay; format: cell-based; how it was run: as §1
[3] = Cell cycle arrest in human HeLaS3 cells assessed as accumulation at G1 phase after 24 hrs using propidium iodide staining by flow cytometry (reference value: 75.29%); format: functional, cell-based; conditions: HeLa S3
How it was run: (§2)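 HeLa S-3 cells incubated without (control) or with compound for 9, 24 or 48 h, then fixed and stained with propidium iodide. DNA content read by flow cytometry. Populations given as percent in sub-G1, G1, S and G2/M phases.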

[4] = Cell cycle arrest in human HeLaS3 cells assessed as accumulation at S phase after 24 hrs using propidium iodide staining by flow cytometry (reference value: 6.36%); format: functional, cell-based; conditions: HeLa S3
HeLa S3 [5] = test: Induction of apoptosis in human HeLaS3 cells assessed as DNA fragmentation after 48 hrs agarose-gel electrophoresis; format: functional, cell-based
How it was run: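 HeLa S-3 cells treated with compound for 48 h. Genomic DNA extracted and run on a 2% agarose gel beside a 100 bp ladder marker to detect DNA fragmentation.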

[6] = Cell cycle arrest in human HeLaS3 cells assessed as accumulation at G1 phase after 9 hrs using propidium iodide staining by flow cytometry (reference value: 75.29%); format: functional, cell-based; conditions: HeLa S3; how it was run: as §2
[7] = Cell cycle arrest in human HeLaS3 cells assessed as accumulation at sub-G1 phase after 48 hrs using propidium iodide staining by flow cytometry (reference value: 2.41%); format: functional, cell-based; conditions: HeLa S3; how it was run: as §2
[8] = Cell cycle arrest in human HeLaS3 cells assessed as accumulation at G1 phase after 48 hrs using propidium iodide staining by flow cytometry (reference value: 75.29%); format: functional, cell-based; conditions: HeLa S3; how it was run: as §2
[9] = Cell cycle arrest in human HeLaS3 cells assessed as accumulation at S phase after 48 hrs using propidium iodide staining by flow cytometry (reference value: 6.36%); format: functional, cell-based; conditions: HeLa S3
[10] = Cell cycle arrest in human HeLaS3 cells assessed as accumulation at sub-G1 phase after 9 hrs using propidium iodide staining by flow cytometry (reference value: 2.41%); format: functional, cell-based; conditions: HeLa S3; how it was run: as §2
HeLa S3 [11] = test: Induction of apoptosis in human HeLaS3 cells assessed as formation of chromatin condensation and fragmented nuclei after 48 hrs by Hoechst 33342 staining; format: functional, cell-based
How it was run: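 HeLa S-3 cells treated with compound for 48 h, then stained with Hoechst 33342. Nuclear chromatin examined by fluorescence microscopy for condensation and fragmented nuclei, with untreated cells as comparison.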

[12] = Cell cycle arrest in human HeLaS3 cells assessed as accumulation at G2/M phase after 9 hrs using propidium iodide staining by flow cytometry (reference value: 16.21%); format: functional, cell-based; conditions: HeLa S3; how it was run: as §2
[13] = Cell cycle arrest in human HeLaS3 cells assessed as accumulation at S phase after 9 hrs using propidium iodide staining by flow cytometry (reference value: 6.36%); format: functional, cell-based; conditions: HeLa S3
[14] = Cell cycle arrest in human HeLaS3 cells assessed as accumulation at G2/M phase after 48 hrs using propidium iodide staining by flow cytometry (reference value: 16.21%); format: functional, cell-based; conditions: HeLa S3; how it was run: as §2
[15] = Cell cycle arrest in human HeLaS3 cells assessed as accumulation at G2/M phase after 24 hrs using propidium iodide staining by flow cytometry (reference value: 16.21%); format: functional, cell-based; conditions: HeLa S3; how it was run: as §2
[16] = Cell cycle arrest in human HeLaS3 cells assessed as accumulation at sub-G1 phase after 24 hrs using propidium iodide staining by flow cytometry (reference value: 2.41%); format: functional, cell-based; conditions: HeLa S3; how it was run: as §2

SMILES	IC50 [1]	IC50 [2]	IC50 (HEK-293T)	further results
O=C(Nc1cc(Cl)cc2c1[nH]c1cnc(NCc3ccccc3)cc12)C(F)(F)C(F)(F)F	9.2 µM	6.1 µM		
CCS(=O)(=O)Nc1ccc2[nH]c3cnc(NCc4ccccc4)cc3c2c1	3.4 µM			
c1ccc(Oc2cccc(CNc3cc4c(cn3)[nH]c3ccccc34)c2)cc1	0.074 µM	0.03 µM		
CC(=O)Nc1cc(Cl)cc2c1[nH]c1cnc(NCc3ccccc3)cc12	21 µM	16.2 µM	15 µM	
Clc1cc(Cl)c2[nH]c3cnccc3c2c1	0.2 µM			
Nc1ccc2[nH]c3cnc(NCc4ccccc4)cc3c2c1	11 µM			
CCS(=O)(=O)Nc1cc(Cl)cc2c1[nH]c1cnc(NCc3ccccc3)cc12	4.84 µM			
Nc1cc(Cl)cc2c1[nH]c1cnc(NCc3ccccc3)cc12	6.09 µM	3.24 µM	9.8 µM	
Clc1cc(NCc2cccnc2)c2[nH]c3cnc(NCc4ccccc4)cc3c2c1	1.2 µM	0.76 µM	1 µM	
CCCCC(=O)Nc1cc(Cl)cc2c1[nH]c1cnc(N)cc12	27 µM	18.1 µM		
CCCCC(=O)Nc1cc(Cl)cc2c1[nH]c1cnc(NCc3ccccc3)cc12	0.99 µM	0.53 µM	0.5 µM	
CNc1cccc2c1[nH]c1cnc(NCc3cccc(Oc4ccccc4)c3)cc12	0.032 µM			
c1ccc(CNc2cc3c(cn2)[nH]c2ccccc23)cc1	0.11 µM	0.44 µM		Activity [3]: 6.93%; Activity [4]: 9.18%; Activity (HeLa S3 [5]): Active; Activity [6]: 22.6%; Activity [7]: 18.8%; Activity [8]: 12.2%; Activity [9]: 16.2%; Activity [10]: 6.08%; Activity (HeLa S3 [11]): Active; Activity [12]: 57%; Activity [13]: 14.3%; Activity [14]: 52.8%; Activity [15]: 67.7%; Activity [16]: 16.2%
Nc1cc2c(cn1)[nH]c1ccccc12	66 µM	41 µM		
Clc1cc(NCc2ccccn2)c2[nH]c3cnc(NCc4ccccc4)cc3c2c1	1.5 µM	1 µM	1.1 µM	
Nc1cc2c(cn1)[nH]c1c(NC(=O)c3ccccc3)cccc12	118 µM	98 µM		
CC(C)C(=O)Nc1cc(Cl)cc2c1[nH]c1cnc(NCc3ccccc3)cc12	9 µM	8 µM	8 µM	
CCCCNc1cc(Cl)cc2c1[nH]c1cnc(NCc3ccccc3)cc12	2.6 µM	1.6 µM	2.1 µM	
Nc1cc2c(cn1)[nH]c1ccc(Cl)cc12	71 µM	29 µM		
Clc1cc(NCc2ccncc2)c2[nH]c3cnc(NCc4ccccc4)cc3c2c1	1.4 µM	1 µM	1.4 µM	
O=C(Nc1cc(Cl)cc2c1[nH]c1cnc(NCc3ccccc3)cc12)C(F)(F)C(F)(F)C(F)(F)F	7 µM	5.2 µM		
O=C(Nc1cc(Cl)cc2c1[nH]c1cnc(NCc3ccccc3)cc12)c1cccnc1	15 µM	8.3 µM	10 µM	
c1ccc(CNc2ccc3[nH]c4cnc(NCc5ccccc5)cc4c3c2)cc1	21 µM			
Clc1ccc2[nH]c3cnc(NCc4cccc(Oc5ccccc5)c4)cc3c2c1	1.8 µM	1.36 µM		
O=C(Nc1cc(Cl)cc2c1[nH]c1cnc(NCc3ccccc3)cc12)c1ccncc1	13 µM	7.9 µM	8 µM	

SMILES	IC50 [1]	IC50 [2]	IC50 (HEK-293T)	further results
CCCCC(=O)Nc1cccc2c1[nH]c1cnc(N)cc12	56 µM	38 µM		
O=C(Nc1ccc2[nH]c3cnc(NCc4ccccc4)cc3c2c1)c1ccccc1	10 µM			
CCCC(=O)Nc1cc(Cl)cc2c1[nH]c1cnc(NCc3ccccc3)cc12	2.6 µM	1.35 µM	2.3 µM	
Clc1cc(NCc2ccco2)c2[nH]c3cnc(NCc4ccccc4)cc3c2c1	3.8 µM		3.1 µM	
CC(C)(C)C(=O)Nc1ccc2[nH]c3cnc(NCc4ccccc4)cc3c2c1	14 µM			
O=[N+]([O-])c1ccc2[nH]c3cnc(NCc4ccccc4)cc3c2c1	28 µM			
CNc1cc(Cl)cc2c1[nH]c1cnc(NCc3ccccc3)cc12	0.2 µM	0.25 µM	0.35 µM	
O=C(Nc1cc(Cl)cc2c1[nH]c1cnc(NCc3ccccc3)cc12)C(F)(F)F	6.3 µM	5.1 µM		
CCCCCC(=O)Nc1cc(Cl)cc2c1[nH]c1cnc(NCc3ccccc3)cc12	2.13 µM	0.92 µM	1.4 µM	
CCC(=O)Nc1cc(Cl)cc2c1[nH]c1cnc(NCc3ccccc3)cc12	9.9 µM	5.4 µM	5.8 µM	
O=C(Nc1cccc2c1[nH]c1cnc(NCc3ccccc3)cc12)c1ccccc1	0.141 µM			Activity [3]: 12.8%; Activity [4]: 10.2%; Activity (HeLa S3 [5]): Active; Activity [6]: 21.1%; Activity [7]: 18.2%; Activity [8]: 9.36%; Activity [9]: 9.05%; Activity [10]: 3.89%; Activity (HeLa S3 [11]): Active; Activity [12]: 65.6%; Activity [13]: 9.4%; Activity [14]: 63.4%; Activity [15]: 71.1%; Activity [16]: 5.87%
CNc1cccc2c1[nH]c1cnc(NCc3ccccc3)cc12	0.046 µM	0.024 µM		
CS(=O)(=O)Nc1cc(Cl)cc2c1[nH]c1cnc(NCc3ccccc3)cc12	8 µM			
Clc1cc(NCc2ccccc2)c2[nH]c3cnc(NCc4ccccc4)cc3c2c1	4.2 µM	2.6 µM	3.8 µM	
Clc1cc(NCc2cccs2)c2[nH]c3cnc(NCc4ccccc4)cc3c2c1	4.2 µM	1.69 µM	4 µM	
CC(C)Nc1cc(Cl)cc2c1[nH]c1cnc(NCc3ccccc3)cc12	1.1 µM		0.7 µM	
O=C(Nc1cc(Cl)cc2c1[nH]c1cnc(NCc3ccccc3)cc12)c1ccccn1	3.7 µM	1.9 µM	4 µM	
c1ccc(CNc2cc3c(cn2)[nH]c2ccc(NCc4ccco4)cc23)cc1	15 µM			
CCNc1cc(Cl)cc2c1[nH]c1cnc(NCc3ccccc3)cc12	0.27 µM	0.24 µM	0.36 µM	
CCCNc1cc(Cl)cc2c1[nH]c1cnc(NCc3ccccc3)cc12	2.9 µM	1.36 µM	2 µM	
CNc1cccc2c1[nH]c1cnc(N)cc12	12 µM			
Nc1cc2c(cn1)[nH]c1c(NC(=O)c3ccccc3)cc(Cl)cc12	26.1 µM	12.4 µM		
CS(=O)(=O)Nc1ccc2[nH]c3cnc(NCc4ccccc4)cc3c2c1	19 µM			
CNc1ccc2[nH]c3cnc(NCc4ccccc4)cc3c2c1	10 µM			

Reference: ChEMBL document CHEMBL2169842, “Structure-activity relationship in the antitumor activity of 6-, 8- or 6,8-substituted 3-benzylamino-β-carboline derivatives” (Bioorg Med Chem Lett, 2012)
